# Measurements pooled from the literature.
# Protocols differ between the studies behind these lines.
# Target: Activated CDC42 kinase 1 (TNK2, Homo sapiens, UniProt Q07912)
Structure (SMILES),assay,conditions,measurement,value
CC(C)(C)c1nc(-c2cccc(NS(=O)(=O)c3c(F)cccc3F)c2F)c(-c2ccnc(N)n2)s1,"enzyme activity, inhibitor, radiometric",1 µM,remaining activity,29%
COc1cccc2c(NCc3ccccc3)nc(-n3c(N)nc4ccccc43)nc12,"target engagement in cells, inhibitor, chemoproteomics",20 mM,inhibition,18.9%
CC/C(=N\NC(=O)NCc1cccc(O)c1)c1ccc(O)c(C)c1O,"enzyme activity, inhibitor",0.1 µM,inhibition,-0.3%
O=C1NC(=O)c2cc(Nc3ccc(F)cc3)c(Nc3ccc(F)cc3)cc21,cell-free assay,0.5 µM,remaining signal,93.2%
CNC(=O)c1ccccc1Nc1cc(Nc2ccc(N3CCOCC3)cc2OC)ncc1C(F)(F)F,"enzyme activity, inhibitor",1 µM,inhibition,> 50%
O=C(Nc1cnn(-c2csc(C(=O)NC3COC3)c2)c1)Nc1c(F)cccc1Cl,"enzyme activity, inhibitor",5 µM,remaining activity,94.6%
c1ccc(CNc2nc(N3CCOc4ccccc43)nc3c2CCCC3)cc1,"target engagement in cells, inhibitor, chemoproteomics",20 mM,inhibition,-11.3%
Cc1cc(NC(=O)c2cccc3cc(-c4cccc5[nH]nc(N)c45)ccc23)ccc1F,"enzyme activity, inhibitor",0.1 µM,activity vs control,107%
CN(C)C(=O)Cn1cc(-c2nc(C3(c4ccc(-c5cnc(N)nc5)cc4)CC3)no2)cn1,"cell-free assay, competition with immobilised ligand",1 µM,remaining binding,96%
Cc1ccc(C(=O)NCc2ccsc2)cc1C#Cc1cn(C(C)C)c2ncnc(N)c12,"enzyme activity, inhibitor",1 µM,activity vs control,19%
CC(=O)N1CCC(c2ccc(C(=O)NC(=N)N)cc2C(F)(F)F)CC1,"cell-free assay, competition with immobilised ligand",1 µM,remaining binding,100%
O=C1Nc2ccc(Cl)cc2C1=Cc1cc(Cl)c(O)c(Cl)c1,cell-free assay,0.5 µM,remaining signal,32.4%
O=C(O)c1cc(-c2ccc(C3CCNCC3)cc2)c2ccc(-c3ccc(C(F)(F)F)cc3)cc2c1,"cell-free assay, competition with immobilised ligand",1 µM,remaining binding,100%
Nc1ncnc2occ(-c3ccc(NC(=O)Nc4cc(C(F)(F)F)ccc4F)cc3)c12,"cell-free assay, inhibitor",20 µM,remaining signal,13%
COc1ccc2cc(OCC3(C(=O)O)CN(C(=O)c4ccc(F)cc4)C3)ccc2c1,"cell-free assay, competition with immobilised ligand",1 µM,remaining binding,100%
Cc1ccc(C(=O)Nc2ccc(CN3CCN(C)CC3)c(C(F)(F)F)c2)cc1C#Cc1cnc2cccnn12,"enzyme activity, inhibitor",23.5 nM,remaining activity,100%
O=C(N1CCS(=O)(=O)CC1)N1C[C@H](c2ccc(OC(F)(F)F)cc2)C[C@H](c2nc(C3CC3)no2)C1,"cell-free assay, competition with immobilised ligand",1 µM,remaining binding,97%
CC(C)(O)[C@H]1CC[C@H](Nc2ccc3ncc(-c4cccc(C(F)(F)F)c4)n3n2)CC1,"enzyme activity, inhibitor",1 µM,remaining activity,5.31%
